From ChEMBL document CHEMBL3992564, “Design and synthesis of novel, potent and selective hypoxanthine analogs as adenosine A1 receptor antagonists and their biological evaluation” (Bioorg Med Chem, 2017)
pIC50: −log10 of the molar value. The source made the active and inactive calls. The rule behind the calls is not given here.

Columns and labels:
Rattus norvegicus [1] = assay: Effect on serum K+ level in Wistar rat at 3 to 30 mg/kg, po via gavage; type: ADME, organism-based; conditions: in vivo
Rattus norvegicus [2] = assay: Kaliuretic activity in Wistar rat at 3 to 30 mg/kg, po via gavage measured after 4 hrs; type: functional, organism-based
Method in brief: (§1)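 Male Wistar rats (250-300 g, n = 6) dosed orally at 5 mL/kg. Vehicles: DMAC 5%/NaOH/saline, or NMP 10%/PEG-400 20%/saline pH 12.0. Rats were then kept singly in metabolic cages without food or water for 4 h. Urine volume, Na+ and K+ were measured with a biochemistry analyser.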

Rattus norvegicus [3] = assay: Diuretic activity in Wistar rat at 10 to 30 mg/kg, po via gavage measured after 4 hrs; type: functional, organism-based; method in brief: as §1
Adenosine receptor A3 = biological target: T1, Adenosine receptor A3 (Homo sapiens, UniProt P0DMS8); assay: Displacement of [3H]HEMADO from human adenosine A3 receptor expressed in HEK293 cell membranes after 90 mins
T1 sequence (P0DMS8 whole entry): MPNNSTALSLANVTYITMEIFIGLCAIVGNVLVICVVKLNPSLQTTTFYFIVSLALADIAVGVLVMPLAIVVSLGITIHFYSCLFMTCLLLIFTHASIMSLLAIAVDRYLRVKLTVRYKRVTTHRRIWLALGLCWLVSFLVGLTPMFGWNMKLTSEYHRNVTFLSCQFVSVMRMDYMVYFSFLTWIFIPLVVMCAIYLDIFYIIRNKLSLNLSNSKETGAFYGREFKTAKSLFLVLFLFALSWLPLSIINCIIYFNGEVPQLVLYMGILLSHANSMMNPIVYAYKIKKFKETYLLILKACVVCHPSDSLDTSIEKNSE
Method in brief: (§2)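 Membranes from HEK-293 cells stably transfected with human receptor, pre-treated with adenosine deaminase. Radioligands: 1 nM [3H]DPCPX (A1), 1 nM [3H]ZM241385 (A2A), 1.6 nM [3H]MRS-1754 (A2B), 2 nM [3H]HEMADO (A3). Buffers: Tris pH 7.4 (A1, A2A, A3) or pH 6.5 (A2B), with ADA. Incubated 90 min at room temperature, then filtered. Nonspecific binding defined with 100 µM NECA. Ki from 8 concentrations run in triplicate.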

Rattus norvegicus [4] = assay: Effect on serum Na+ level in Wistar rat at 3 to 30 mg/kg, po via gavage; type: ADME, organism-based; conditions: in vivo
Rattus norvegicus [5] = assay: Natriuretic activity in Wistar rat at 3 to 30 mg/kg, po via gavage measured after 4 hrs; type: functional, organism-based; method in brief: as §1
[6] = Drug metabolism assessed as hydroxylation at N-1 propyl by metabolic soft spot analysis; type: physicochemical
[7] = biological target: T2, Adenosine receptor A2b (Homo sapiens) (UniProt P29275); assay: Displacement of [3H]MRS-1754 from human adenosine A2B receptor expressed in HEK293 cell membranes at 1 uM after 90 mins relative to control; method in brief: as §2
T2 sequence (whole entry): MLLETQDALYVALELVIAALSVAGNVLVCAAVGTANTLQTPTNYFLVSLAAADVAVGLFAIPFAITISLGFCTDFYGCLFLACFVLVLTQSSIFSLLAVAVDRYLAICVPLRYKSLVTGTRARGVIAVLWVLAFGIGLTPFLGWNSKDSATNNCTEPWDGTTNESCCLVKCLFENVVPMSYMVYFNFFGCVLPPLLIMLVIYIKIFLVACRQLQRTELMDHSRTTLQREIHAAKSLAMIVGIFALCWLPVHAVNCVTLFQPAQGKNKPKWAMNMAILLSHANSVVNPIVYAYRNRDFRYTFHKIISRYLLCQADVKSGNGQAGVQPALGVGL

[8] = Drug metabolism assessed as hydroxylation at C-8 cyclopentyl by metabolic soft spot analysis; type: physicochemical
[9] = biological target: T3, Adenosine receptor A3 (Homo sapiens) (UniProt P0DMS8); assay: Displacement of [3H]HEMADO from human adenosine A3 receptor expressed in HEK293 cell membranes at 1 uM after 90 mins relative to control; method in brief: as §2
T3 sequence (whole entry): T1 sequence (P0DMS8 whole entry)

pIC50 (Adenosine receptor A3)	Drug metabolism [6]	inhibition [7] [%]	Drug metabolism [8]	inhibition [9] [%]	SMILES	Activity (Rattus norvegicus [1])	Activity (Rattus norvegicus [2])	Activity (Rattus norvegicus [3])	Activity (Rattus norvegicus [4])	Activity (Rattus norvegicus [5])
< 5.00					CCCn1c(Oc2ccc(F)c(F)c2)nc2nc(C3CCCC3)[nH]c2c1=O	Non-Toxic	Active	Active	Non-Toxic	Active
	Metabolite_Detected	49	Metabolite_Detected	35	CCCn1c(Oc2cccnc2C)nc2nc(C3CCCC3)[nH]c2c1=O					
